This passage reports IC50, Activity and inhibition results from ChEMBL document CHEMBL4346731, “Novel meriolin derivatives as rapid apoptosis inducers” (Bioorg Med Chem, 2019).

Molecules are shown by their SMILES. Activity calls are given as the source filed them. The rule behind the calls is not given here.

Broadly, the IC50 is the concentration needed to halve the response being measured. What is called inhibition is the change of the read-out against control, counted positive when it falls.

In test [1] the test system is Ramos. Description: Antiproliferative activity against human Ramos cells assessed as reduction in cell viability after 24 hrs by resazurin dye-based spectrophotometric method. Format: functional. The procedure, abridged:
(§1)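 Cells (DSMZ stock) seeded at 0.5 x 10⁶ cells/mL and exposed to escalating compound concentrations (up to 30 μM) for 24 or 72 h; resazurin 40 μM added for the final 3 h. Resorufin fluorescence read at ex 535/em 590 nm. Viability normalized to 0.1% DMSO controls (100%). IC50 from nonlinear regression; mean of three independent experiments.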
For orientation: Alamar Blue is a resazurin reagent that responds to reducing activity.

Test [2] deals with Ramos. Briefly: Antiproliferative activity against human Ramos cells assessed as reduction in cell viability after 72 hrs by resazurin dye-based spectrophotometric method. Type of test: functional. The procedure, abridged:
as §1

Test [3] is described as follows: Antiproliferative activity against human Jurkat J16 cells assessed as reduction in cell viability after 24 hrs by resazurin dye-based spectrophotometric method. Format: functional. The procedure, abridged:
as §1

A short description of test [4]: Antiproliferative activity against human Jurkat J16 cells assessed as reduction in cell viability after 72 hrs by resazurin dye-based spectrophotometric method. Type of test: functional. The procedure, abridged:
as §1

The subject of test [5] is Ramos. Description: Induction of apoptosis in human Ramos cells assessed as caspase-3 activation at 1 uM using AcDEVD-AMC as substrate preincubated for up to 8 hrs followed by substrate addition and measured after 60 mins by spectrophotometric method. Type of test: functional, cell-based. An outline of the steps:
(§2)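 Cells in 96-well plates treated for up to 8 h, alongside staurosporine 2.5 μM as positive control. Lysis in caspase buffer (20 mM HEPES, 84 mM KCl, 10 mM MgCl₂, 200 μM EDTA/EGTA, 0.5% NP-40, protease inhibitors), then reaction buffer with Ac-DEVD-AMC added. AMC fluorescence increase followed at 37 °C for at least 60 min.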

The test system of test [6] is Ramos. Briefly: Induction of apoptosis in human Ramos cells assessed as caspase-3 activation at 3 uM using AcDEVD-AMC as substrate preincubated for up to 8 hrs followed by substrate addition and measured after 60 mins by spectrophotometric method. Type of test: functional, cell-based. An outline of the steps:
as §2

For test [7], the species on record is Homo sapiens. Briefly: Induction of apoptosis in human Jurkat J16 cells assessed as caspase-3 activation at 1 uM using AcDEVD-AMC as substrate preincubated for up to 8 hrs followed by substrate addition and measured after 60 mins by spectrophotometric method. Type of test: functional, cell-based. The procedure, abridged:
as §2

For test [8], the species on record is Homo sapiens. Description: Induction of apoptosis in human Jurkat J16 cells assessed as caspase-3 activation at 3 uM using AcDEVD-AMC as substrate preincubated for up to 8 hrs followed by substrate addition and measured after 60 mins by spectrophotometric method. Format: functional, cell-based. An outline of the steps:
as §2

Test [9] relates to Ramos. Description: Induction of apoptosis in human Ramos cells assessed as increase in cleaved PARP1 protein expression at 1 uM after 2 to 8 hrs by immunoblotting analysis. Type of test: functional, cell-based. An outline of the steps:
(§3)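 Ramos cells exposed to compound for 2-8 h at concentrations chosen from the cytotoxicity data, with or without the pan-caspase inhibitor Q-VD-OPh (10 μM). Cells were harvested, lysed and immunoblotted with mouse anti-PARP1, using GAPDH as loading control. Detection used IRDye800/680 secondary antibodies on an infrared imager.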

Test [10] deals with Ramos. Briefly: Induction of apoptosis in human Ramos cells assessed as increase in cleaved PARP1 protein expression at 1 uM after 2 to 8 hrs in presence of caspace-inhibitor Q-VD-Oph by immunoblotting analysis. Type of test: functional, cell-based. The procedure, abridged:
as §3
(In general: A western blot detects proteins with antibodies after separation by electrophoresis.)

The target in test [11] is Sphingosine kinase 1 (Homo sapiens) (UniProt Q9NYA1). Briefly: Inhibition of SK1 (unknown origin) at 10 uM using sphingosine as substrate preincubated for 15 mins followed by substrate addition and measured after 30 mins by fluorescence based assay relative to control. The procedure, abridged:
(§4)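 Compound at 10 µM preincubated 15 min with SK1 (0.5 U/mL final) or SK2 (0.1 U/mL final). Sphingosine 5 µM plus ATP added; reaction 30 min (SK1) or 60 min (SK2) at room temperature. Buffer: 50 mM HEPES pH 7.5, 4 mM MgCl₂, 100 µM orthovanadate, 1 mM DTT, 0.01% Brij 35, 2 mM EGTA. Fluorescent detection reagent added for 60 min in the dark. Inhibition = 100 minus blank-corrected relative fluorescence. Triplicates, two independent experiments; mean ± SEM.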

Test [12] addresses T1, Sphingosine kinase 2 (Homo sapiens) (UniProt Q9NRA0).
T1 sequence (whole entry): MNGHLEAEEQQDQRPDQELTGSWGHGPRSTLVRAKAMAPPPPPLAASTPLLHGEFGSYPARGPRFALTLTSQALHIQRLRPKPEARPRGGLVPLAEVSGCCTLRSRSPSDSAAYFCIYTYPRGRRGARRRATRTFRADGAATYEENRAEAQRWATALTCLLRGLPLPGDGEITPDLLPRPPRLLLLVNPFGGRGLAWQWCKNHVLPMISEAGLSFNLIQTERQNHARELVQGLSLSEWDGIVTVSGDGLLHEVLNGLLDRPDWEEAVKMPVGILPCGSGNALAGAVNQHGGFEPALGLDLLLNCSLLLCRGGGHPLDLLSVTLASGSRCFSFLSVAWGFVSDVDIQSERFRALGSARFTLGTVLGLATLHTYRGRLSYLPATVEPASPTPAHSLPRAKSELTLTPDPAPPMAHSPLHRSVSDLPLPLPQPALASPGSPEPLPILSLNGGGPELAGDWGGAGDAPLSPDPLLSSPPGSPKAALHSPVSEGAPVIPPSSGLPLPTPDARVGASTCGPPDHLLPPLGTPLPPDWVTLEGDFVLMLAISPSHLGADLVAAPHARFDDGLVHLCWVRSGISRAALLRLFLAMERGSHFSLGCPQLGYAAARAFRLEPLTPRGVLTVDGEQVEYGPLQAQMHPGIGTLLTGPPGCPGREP
Description: Inhibition of SK2 (unknown origin) at 10 using sphingosine as substrate preincubated for 15 mins followed by substrate addition and measured after 60 mins by fluorescence based assay relative to control. The procedure, abridged: as §4

Test [13] deals with Ramos. Description: Induction of apoptosis in human Ramos cells assessed as increase in cleaved PARP1 protein expression at 0.1 uM after 2 to 8 hrs by immunoblotting analysis. Type of test: functional, cell-based. The procedure, abridged:
as §3

Test [14] deals with Ramos. Briefly: Induction of apoptosis in human Ramos cells assessed as caspase-3 activation at 0.1 uM using AcDEVD-AMC as substrate preincubated for up to 8 hrs followed by substrate addition and measured after 60 mins by spectrophotometric method. Format: functional, cell-based. An outline of the steps:
as §2

In test [15] the test system is Ramos. Briefly: Induction of apoptosis in human Ramos cells assessed as caspase-3 activation at 0.3 uM using AcDEVD-AMC as substrate preincubated for up to 8 hrs followed by substrate addition and measured after 60 mins by spectrophotometric method. Type of test: functional, cell-based. An outline of the steps:
as §2

The species entered for test [16] is Homo sapiens. Briefly: Induction of apoptosis in human Jurkat J16 cells assessed as caspase-3 activation at 0.1 uM using AcDEVD-AMC as substrate preincubated for up to 8 hrs followed by substrate addition and measured after 60 mins by spectrophotometric method. Type of test: functional, cell-based. The procedure, abridged:
as §2

The species entered for test [17] is Homo sapiens. Briefly: Induction of apoptosis in human Jurkat J16 cells assessed as caspase-3 activation at 0.3 uM using AcDEVD-AMC as substrate preincubated for up to 8 hrs followed by substrate addition and measured after 60 mins by spectrophotometric method. Type of test: functional, cell-based. An outline of the steps: as §2
The subject of test [18] is Ramos. Briefly: Induction of apoptosis in human Ramos cells assessed as increase in cleaved PARP1 protein expression at 0.1 uM after 2 to 8 hrs in presence of caspace-inhibitor Q-VD-Oph by immunoblotting analysis. Format: functional, cell-based. The procedure, abridged:
as §3

Test [19] has as its system Ramos. Description: Induction of apoptosis in human Ramos cells assessed as caspase-3 activation at 10 uM using AcDEVD-AMC as substrate preincubated for up to 8 hrs followed by substrate addition and measured after 60 mins by spectrophotometric method. Type of test: functional, cell-based. An outline of the steps: as §2
For test [20], the species on record is Homo sapiens. Briefly: Induction of apoptosis in human Jurkat J16 cells assessed as caspase-3 activation at 10 uM using AcDEVD-AMC as substrate preincubated for up to 8 hrs followed by substrate addition and measured after 60 mins by spectrophotometric method. Format: functional, cell-based. An outline of the steps:
as §2

The subject of test [21] is Ramos. Briefly: Induction of apoptosis in human Ramos cells assessed as increase in cleaved PARP1 protein expression at 10 uM after 2 to 8 hrs by immunoblotting analysis. Format: functional, cell-based. An outline of the steps: as §3
The subject of test [22] is Ramos. Description: Induction of apoptosis in human Ramos cells assessed as increase in cleaved PARP1 protein expression at 10 uM after 2 to 8 hrs in presence of caspace-inhibitor Q-VD-Oph by immunoblotting analysis. Format: functional, cell-based. The procedure, abridged: as §3
For test [23], the system named is Ramos. Briefly: Induction of apoptosis in human Ramos cells assessed as caspase-3 activation at 2.5 uM using AcDEVD-AMC as substrate preincubated for up to 8 hrs followed by substrate addition and measured after 60 mins by spectrophotometric method. Type of test: functional, cell-based. The procedure, abridged:
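Ramos cells (DSMZ) plated in 96-well plates and treated for up to 8 h. Cells were then lysed in caspase buffer (20 mM HEPES, 84 mM KCl, 10 mM MgCl2, 200 µM EDTA/EGTA, 0.5% NP-40, protease inhibitors). Reaction buffer with Ac-DEVD-AMC was added, and AMC fluorescence increase was read at 37 °C for at least 60 min. Positive control: staurosporine 2.5 µM.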

Sequence of Sphingosine kinase 1 (Homo sapiens) (Q9NYA1 whole entry): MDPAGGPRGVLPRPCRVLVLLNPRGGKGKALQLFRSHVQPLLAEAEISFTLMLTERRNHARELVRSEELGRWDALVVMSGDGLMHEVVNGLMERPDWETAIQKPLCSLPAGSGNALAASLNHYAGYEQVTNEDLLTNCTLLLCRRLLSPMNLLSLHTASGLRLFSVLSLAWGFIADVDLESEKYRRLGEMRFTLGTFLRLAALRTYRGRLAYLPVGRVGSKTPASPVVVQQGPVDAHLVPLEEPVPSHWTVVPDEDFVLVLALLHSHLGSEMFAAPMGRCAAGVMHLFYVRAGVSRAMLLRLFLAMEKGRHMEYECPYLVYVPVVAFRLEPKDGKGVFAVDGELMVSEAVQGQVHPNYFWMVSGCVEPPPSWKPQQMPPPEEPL

In the case of `Nc1cc(-c2c[nH]c3ncccc23)ccn1`, the IC50 in the test on Ramos [1] came out at 970 nM; in the test with Ramos [2] it was 600 nM; in test [3], 870 nM; in test [4], 480 nM. In addition, the result in the test on Ramos [5], in the test on Ramos [6], in the test filed under Homo sapiens [7], in the test listed under Homo sapiens [8] and in the test with Ramos [9] was Active. Further, in the test on Ramos [10], the result was inactive. Moreover, the inhibition in test [11] turned out to be 10%; in test [12] it was 39%.

Consider `Nc1cc(-c2c[nH]c3ncccc23)cc(N)n1`, for which the result in the test on Ramos [13], with Ramos [14], in the test with Ramos [15], in the test listed under Homo sapiens [16] and in the test listed under Homo sapiens [17] was Active. Further, the IC50 amounted to 110 nM in the test with Ramos [1], 70 nM in the test with Ramos [2], 110 nM in test [3] and 60 nM in [4]. Besides, the result in the test on Ramos [18] was inactive. The inhibition in test [11] came to 18%; in test [12] it was 87%.

Take `c1ccc(CNc2ccc(-c3c[nH]c4ncccc34)cn2)cc1`: the IC50 in the test with Ramos [1] was 300 nM; with Ramos [2] it was 180 nM; in test [3] it was 240 nM; in test [4], 110 nM. The outcome in the test on Ramos [15], in the test on Ramos [5], in the test filed under Homo sapiens [17], in the test listed under Homo sapiens [7] and in the test with Ramos [9] was Active. The result in the test with Ramos [10] was inactive.

With `Nc1nccc(-c2c[nH]c3ncccc23)n1` [MERIOLIN 1], the outcome in the test on Ramos [19], in the test with Ramos [6], in the test filed under Homo sapiens [8], in the test filed under Homo sapiens [20] and in the test with Ramos [21] was Active. Besides, the IC50 turned out to be 4800 nM in the test on Ramos [1], 3730 nM in the test with Ramos [2], 4530 nM in test [3] and 2740 nM in test [4]. In the test with Ramos [22], the result was inactive. Besides, the inhibition in test [11] was determined as 10%; in test [12], 72%.

Turning to `COc1cc(-c2c[nH]c3ncccc23)nc(N)n1`, the result in the test with Ramos [19], with Ramos [6], in the test filed under Homo sapiens [8], in the test filed under Homo sapiens [20] and in the test with Ramos [21] was Active. Moreover, the half-maximal inhibitory concentration (IC50) with Ramos [1] came out at 6040 nM; with Ramos [2], 3900 nM; in test [3] it was 5560 nM; in test [4], 3080 nM. The result with Ramos [22] was inactive.

In the case of `Nc1cc(-c2c[nH]c3ncccc23)nc(N)n1`, the IC50 in the test on Ramos [1] turned out to be 370 nM; in the test on Ramos [2], 240 nM; in test [3], 430 nM; in [4], 210 nM. Also, the outcome with Ramos [15], in the test with Ramos [5], in the test filed under Homo sapiens [17], in the test filed under Homo sapiens [7] and in the test on Ramos [9] was Active. Also, in the test on Ramos [10], the outcome was inactive.

As to `CN[C@@H]1C[C@H]2O[C@@](C)([C@@H]1OC)n1c3ccccc3c3c4c(c5c6ccccc6n2c5c31)C(=O)NC4`, the result in the test with Ramos [23] was Active.
